Results on 4 compounds are retold here after publication PMC3076219 (European journal of immunology, 2009).

For data set [1], the system named is CXCR1. Conditions: indirect, inside-out signaling; ref [16]; cited from earlier work.
Data set [2] relates to CXCR2. Particulars: indirect, inside-out signaling; ref [16]; cited from earlier work.
In data set [3] the test system is neutrophils. Conditions: ref [27]; cited from earlier work.
Data set [4] relates to monocytes. The data set is described as follows: Migration of monocytes, 24-well Transwell. The data set is classed as cell-based, human. Conditions: LL-37 5 µM, Fig. 7F. The gist of the method: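 CFSE-labelled monocytes or THP-1 cells (5 µM, 5 min RT) at 2×10^6/mL in phenol-red-free RPMI 1640 with 1% FBS went in the Transwell upper chamber (3-µm pores). Stimuli in the lower chamber included CXCL1 50 nM, WKYMVm 5 µM and ATP/BzATP 50 µM. Cells were used with or without 20 min preincubation with 10 µM CXCR2 antagonist. Incubation at 37 °C lasted 90 min for monocytes and 2 h for THP-1. Lower-well cells were read at 495 nm against a standard curve, in quadruplicate.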

The test system of data set [5] is neutrophils. Briefly: Neutrophil migration, 24-well Transwell. Conditions: Fig. 6H. Format: cell-based, human. The gist of the method:
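CFSE-labelled human neutrophils (5 µM, 5 min RT) at 5×10^6/mL in phenol-red-free RPMI 1640 with 1% FBS went in the Transwell upper chamber (3-µm pores). The lower chamber held test peptide (1 or 5 µM) or medium. Some cells were first preincubated 20 min with 10 µM CXCR2 antagonist. After 1 h at 37 °C, migrated cells were read at 495 nm against a standard curve. Quadruplicate; unpaired t-test.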

For data set [6], the system named is neutrophils. Briefly: Calcium mobilization of neutrophils. The data set is classed as cell-based, human. (Calcium assays in cells follow changes in intracellular calcium, usually with a dye or a luminescent sensor.)
Data set [7] deals with neutrophils. Particulars: cited from earlier work.
Data set [8] has as its system neutrophils. Conditions: ref [66]; cited from earlier work.
Data set [9] deals with CXCR1. Briefly: CXCR1 surface expression on neutrophils, flow cytometry. The data set is classed as cell-based, human. Particulars: WKYMVm 1 µM, 10 µM, 100 µM; 3h; Fig. 2B. The gist of the method:
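Human blood neutrophils were isolated by dextran sedimentation and Ficoll (>95% CD16+) and held at 5×10^6/mL in RPMI 1640 with 1% FBS. They were treated 3h with a dose series (test peptide 1–10 µM; chemokines 1, 5, 10, 50 nM) or with 5 µM for 0.5–3h. Cells were blocked in 10% human serum and stained with anti-CXCR1-APC/anti-CXCR2-FITC or anti-P2X7-FITC, plus anti-CD16. Read-out was flow cytometry GMFI.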
A general note: A flow cytometer gives signals particle by particle.

The subject of the next data set is FPR2. The data set is described as follows: FPR2 surface expression on monocytes. The data set is classed as cell-based, human. Particulars: Supporting information Fig. 2.
In data set [10] the test system is CXCR2. The data set is described as follows: CXCR2 surface expression on neutrophils, flow cytometry. The data set is classed as cell-based, human. Particulars: WKYMVm 1 µM, 10 µM, 100 µM; 3h; Fig. 2B.
A further data set concerns THP-1 cells. Briefly: Calcium mobilization in THP-1 cells. Format: cell-based. Conditions: Fig. 7C. The gist of the method: (§1)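 Peripheral blood monocytes (kit-isolated from PBMC, CD14-checked) or THP-1 cells at 10^7/mL were loaded with 5 µM Indo-1-AM for 7 min at 37 °C, then held 10 min at RT and washed in cold PBS. Cells were run at 2×10^6/mL in KRP (PBS, 1.5 mM CaCl2, 1.5 mM MgSO4). After baseline they got a first stimulus, then a second. Flow cytometry used 351 nm excitation and the 405:485 nm ratio, gating live cells. Three independent experiments.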

The test system of data set [11] is CXCR2. The data set is described as follows: CXCR2 surface expression on monocytes. Format: cell-based, human. Particulars: Supporting information Fig. 2.
Data set [12] concerns neutrophils. The data set is described as follows: Cross-desensitization of calcium mobilization of neutrophils. Format: cell-based, human. Conditions: WKYMVm first.
Data set [13] has as its system monocytes. Briefly: Calcium mobilization in monocytes. Format: cell-based, human. Particulars: ATP or WKYMVm first, then LL-37; Fig. 7D. The gist of the method:
as §1

“Also recorded” adds a separate entry of the source.

On to TNFα, for which the CXCR1 down-regulation entry with CXCR1 [1] was “cause down-regulation of CXCR2 and CXCR1”. Moreover, the CXCR2 down-regulation entry with CXCR2 [2] was “cause down-regulation of CXCR2 and CXCR1”.

Turning to `O=C(Nc1ccc([N+](=O)[O-])cc1O)Nc1ccccc1Br` [SB225002], in the data set on neutrophils [3], the “inhibition of [Ca2+]i of neutrophils treated with CXCL1 or CXCL8” value is given as “dose dependent inhibition”. For the same compound, in the data set on monocytes [4] (SB225002 10 µM, 20 min preincubation), the “inhibition of LL-37-stimulated monocyte migration” value is on record as “blocked”. For the same compound, the “migration of SB225002 treated controls” value with neutrophils [5] (SB225002 10 µM without LL-37) was “did not interfere with cell migration”. Further, in the data set on neutrophils [5] (SB225002 10 µM, 20 min pretreatment, LL-37 5 µM, p<0.05), the “inhibition of LL-37-induced neutrophil migration” value was “completely inhibited; also recorded: completely block”. For the same compound, the “reduction of [Ca2+]i for LL-37” value in the data set with neutrophils [6] (SB225002 10 µM, then 180 s later LL-37 5 µM, Fig. 6A) was above 90%. In the data set on neutrophils [6] (SB225002 10 µM, ATP 5 µM, Fig. 6F), the “inhibition of calcium mobilization for ATP” value was “not for fMLF (Fig. 6E), ATP”. Besides, the “inhibition of calcium mobilization for CXCL1” value in the data set with neutrophils [6] (SB225002 10 µM, CXCL1 10 nM, Fig. 6C) is reported as “complete inhibition”. The “inhibition of calcium mobilization for CXCL7” value with neutrophils [6] (SB225002 10 µM, CXCL7 10 nM, Fig. 6B) was “complete inhibition”. Further, the “inhibition of CXCL8 stimulation ([Ca2+]i)” value in the data set on neutrophils [6] (SB225002 10 µM, CXCL8 10 nM, Fig. 6D) is “about 50%”. In addition, in the data set on neutrophils [6] (SB225002 10 µM, WKYMVm 5 µM, Fig. 6G), the “inhibition of calcium mobilization for WKYMVm” value is “not for fMLF (Fig. 6E), ATP (Fig. 6F) or WKYMVm”. Besides, in the data set on neutrophils [6] (SB225002 10 µM, fMLF 100 nM, Fig. 6E), the “inhibition of calcium mobilization for fMLF” value is “not for fMLF”. Further, the “inhibition of neutrophil migration with CXCL1 or CXCL8” value in the data set on neutrophils [7] (SB225002, ref [27]) is listed as “dose dependent inhibition”. Further, in the data set with neutrophils [7] (ref [27]), the “inhibition of CXCL1 and CXCL7 stimulated neutrophil migration” value was “completely inhibited”; the “inhibition of CXCL8 stimulated neutrophil migration” value is reported as “partially inhibited”.

For the compound pertussis toxin [PTX], in the data set with neutrophils [8], the “block of FPR- and CXCR-induced oxidase activity of neutrophils” value is “able to block”. Besides, the “block of CXCL8, fMLF, LTB4, CXCL6, and MNCF stimulated neutrophil migration” value in the data set on neutrophils [7] (ref [33], [63], [65]) is listed as “able to block”.

In the case of WKYMVm [reference compound], in the data set with monocytes [4] (CXCL1 50 nM, WKYMVm 5 µM, ATP 50 µM, BzATP 50 µM, 90 min, 37°C), the “stimulation of migration of monocytes” value is reported as “only LL-37 stimulated migration of monocytes”. In addition, the CXCR1 surface expression result in the data set with CXCR1 [9] was “caused down-regulation of both CXCR2 and CXCR1 expression with similar kinetics”. Also, the “FPR2 down-regulation on monocytes” value in the data set with FPR2 was “down regulated FPR2 and CXCR2”. Moreover, in the data set with CXCR2 [10], the CXCR2 surface expression result is “caused down-regulation of both CXCR2 and CXCR1 expression with similar kinetics”. In addition, the “calcium flux response in the absence of extracellular Ca2+” value in the data set on neutrophils [6] (PBS without calcium and magnesium, LL-37 5 µM, WKYMVm 5 µM, ATP 5 µM, Fig. 3C) is “capable of generating a calcium flux response”. Besides, the “calcium signal in THP-1 cells” value with THP-1 cells is reported as “but not WKYMVm gives a robust calcium signal”. Besides, the “block of LL-37 induced signal by WKYMVm pretreatment” value in the data set with THP-1 cells (WKYMVm first, then LL-37, THP-1) is given as “does not block the LL-37 induced signal”. Moreover, the “CXCR2 down-regulation on monocytes” value in the data set with CXCR2 [11] was “down regulated FPR2 and CXCR2”. Moreover, in the data set on neutrophils [12] (then CXCL1, Supporting information Fig. 3E-F), the “cross-desensitization of CXCL1 response by WKYMVm” value is recorded as “this was the case for CXCL1”. Also, the “cross-desensitization of LL-37 response by WKYMVm” value in the data set with neutrophils [12] (then LL-37, Supporting information Fig. 3C-D) was “able to block LL-37 stimulated calcium mobilization”. Besides, the “cross-block of LL-37 stimulated calcium mobilization in monocytes” value with monocytes [13] was “neither ATP nor WKYMVm cross-block LL-37 stimulated calcium mobilization”.
